Drawing on the RNAGym collection of RNA variant scans (doi:10.1101/gad.245936.114), this text covers nonsense suppression for 167 variants.

Variants at the floor of the assay were thinned out.

Sequences and labels used below:
B1: tRNA (parent)
chain: CUCUCGGUAGCCAAGUUGGUUUAAGGCGCAAGACUUUAAUUUAUCACUACGAAAUCUUGAGAUCGGGCGUUCGACUCGCCCCCGGGAGAUUUUUUCCUCGAGCAA

In this series the parent is B1. Briefly: nonsense suppression (GFP-seq) (ratio to wild type); higher = more function; SUP4oc tRNA, yeast GFP reporter sort-seq. In a few lines:
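To measure nonsense suppression, tRNA variants from a library carrying ~3% random mutations were integrated into the yeast genome alongside RFP and a GFP ochre reporter under galactose control. Growth took place in raffinose/galactose medium supplemented with 80 mg/L adenine, followed by sorting into GFP/RFP bins and Illumina sequencing of each bin (phred ≥30). For each variant with ≥100 reads and ≥30 cells, the bin median GFP/RFP values were weighted by its estimated cell share per bin and referenced to the unmutated parent tRNA.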
For C3A A33U, the nonsense suppression is at most 0.026. Then U2G G10C G15U C29U A31U, with at most 0.026. For C1U G32U U55A A62C G67C the value was at most 0.026; for C1A A30C, at most 0.026. For U2G U16G U22G A23U the value was at most 0.026. Take C1A U4G C27U: the nonsense suppression was at most 0.026. Regarding C3G G84U, the nonsense suppression is at most 0.026. As to C1U U63C, the nonsense suppression is at most 0.026.

As for U2G C83G, the nonsense suppression is at most 0.026. In the case of C3G G59A G78U A87U, the nonsense suppression was at most 0.026. Then U2G G19U A31U C83A G84A, with at most 0.026; and C1U A14U, with at most 0.026.

Consider C3A U35G, for which the nonsense suppression is at most 0.026. As for C3A U35A, the nonsense suppression was at most 0.026. For C3A U35C the value was at most 0.026; for C1A U21C G73A, at most 0.026; for C1A A24C A60C U63G C72G C77G, at most 0.026. Consider C1A A31U G84A G88A, for which the nonsense suppression is at most 0.026.

Take U2A G86A: the nonsense suppression was at most 0.026. As to U2C A13U C72A, the nonsense suppression was at most 0.026. Then C1A A9U C68G U76A C81A, with at most 0.026. For U2A C34G G85C A89C the value was 0.25; for C1G A31U G88A, at most 0.026. For C1A A30G G85A the value was 0.0742. For the variant C1U U17C C81G, the nonsense suppression was at most 0.026. For U2A C34A G78U G86U the value was at most 0.026. Then C3G U20C, with 0.0788. As to U2C A9C C75A, the nonsense suppression amounted to 0.038. For C1A G86C the value was at most 0.026. For U2A A24G G25A the value was at most 0.026; for C1A A13U, at most 0.026; for U2G U55G, at most 0.026. Then U2G U55C, with 0.053; and U2G G10A C11G U20G A33G, with at most 0.026.

For U2C A24C, the nonsense suppression was determined as 0.0326. In the case of C1A G26C, the nonsense suppression was at most 0.026. Then C1G C3G G25A C27U, with at most 0.026. For the variant U2C C12G A24C A62U C79A, the nonsense suppression is at most 0.026. Consider C3A C72A, for which the nonsense suppression is at most 0.026. Then U2C U4C A13G, with 0.205; and C1U U17G, with at most 0.026; and C1A C5U U17A U55A, with at most 0.026.

With C3G G28A U55C G86U G88U, the nonsense suppression is at most 0.026. As to C3U A9U A30G A54U G67A, the nonsense suppression is at most 0.026. Then U2A A31U A33G U58A, with at most 0.026; and C1A U17G U20G, with at most 0.026; and C3A G66C, with at most 0.026. C3U A23U A30C: the nonsense suppression was at most 0.026. As to C1A C11U C12U A14U A62U, the nonsense suppression was at most 0.026.

C1U G69C G73C: the nonsense suppression was at most 0.026. For C1A C81G the value was at most 0.026; for C1A C81U, 0.045. For U2A G65C the value was at most 0.026; for U2A U63C G84U, at most 0.026; for C1A A23C C77A, at most 0.026.

C1G G10C C29U C34G A89G: the nonsense suppression was at most 0.026. For U2A U4A G7A the value was at most 0.026; for U2C A31G, 0.0356; for C1A C3A U8A G88A, at most 0.026. Take C3G G7A C56G C79G: the nonsense suppression amounted to 0.783.

With C1A C5G, the nonsense suppression was at most 0.026.

Turning to C3A A89G, the nonsense suppression was at most 0.026. Then C3A G6A U71G, with at most 0.026. With U2C U16G, the nonsense suppression is 0.168. Then U2C C79G, with at most 0.026; and C1G G7A G66C A74C, with at most 0.026. For U2G A9U the value was 0.0677; for C1U G78A, 0.0525; for U2G G6C G18A G67C G86A A87U, at most 0.026.

U2G G6C G18A G67C G86A A87G: the nonsense suppression is at most 0.026. In the case of C3A U4A A62G, the nonsense suppression was at most 0.026.

As to U2C A30U A31G A62G G67A G86C, the nonsense suppression is at most 0.026. In the case of C1A U2A U35C U70A, the nonsense suppression is at most 0.026. For C3G C27U U57C G59A G61A the value was at most 0.026; for U2G U8A C12A A30G G59U G88C, at most 0.026; for U2C G88A, at most 0.026. Then C1A U4G C11U, with at most 0.026; and U2C G32A A54G, with at most 0.026. For U2C A60C C75U the value was at most 0.026. U2C C80A: the nonsense suppression is at most 0.026. Regarding U2G A74C, the nonsense suppression was at most 0.026. As to C3A G18C G86A, the nonsense suppression was at most 0.026. Then U2A C27U, with 0.0357; and C1G A14U C77U, with at most 0.026; and C3G G61C, with 0.0292. Then C3U, with 0.739. For U2A A30U the value was 0.031; for U2C G28U, at most 0.026; for U2C G78A, 0.0386. With C3G A14U G18U, the nonsense suppression was at most 0.026. With C1U U2C A54C G61U U76A, the nonsense suppression is at most 0.026. Then C1A G18C, with at most 0.026. For C1A G67C C72A the value was at most 0.026; for U2C A23G A62C G67A, at most 0.026; for C1G A87G, at most 0.026.

Take U2A C12A: the nonsense suppression is at most 0.026. Then U2A A31C A62C G78U A87U, with at most 0.026.

Consider C1A C56G A62U C80G C82A, for which the nonsense suppression is at most 0.026.

C1G G61A G78U A87C: the nonsense suppression was at most 0.026.

U2A U4G G18A: the nonsense suppression is at most 0.026. For C1A C5G A13G G18C A54U G65C the value was at most 0.026; for U2A C3G C27G C29G A33U, at most 0.026. For C1U G7U G15A U35A A62G the value was at most 0.026; for U2A C81U, 0.0376; for C3G A54C, 0.0677.

In the case of C3G U8G, the nonsense suppression was at most 0.026. For C1U C5U U22C U63C the value was at most 0.026.

Regarding C1G G25A U35C, the nonsense suppression was at most 0.026.

In the case of C1U G19U G28C U57C G84A, the nonsense suppression is at most 0.026. For C3G A74G, the nonsense suppression was at most 0.026. For C1A C3G U58A C68G, the nonsense suppression is at most 0.026.

Consider C3U A24C, for which the nonsense suppression is 0.0575. Then C1A A54G U58C U71C, with at most 0.026; and C1G U58C A62U G78U, with at most 0.026; and U2C U55A, with at most 0.026.

With C3A U20G G28U U57C G61C A74U G78C C79A, the nonsense suppression was at most 0.026. U2A G32U C34U: the nonsense suppression was at most 0.026. Then C3U A14G C80G, with at most 0.026; and C3G G65C C79U, with at most 0.026; and C3A A23G G25U C72A, with at most 0.026.

In the case of U2G G28U U35C, the nonsense suppression is at most 0.026. Then C1U C34U G85C, with at most 0.026; and U2G C27U A30G C79U C83A, with at most 0.026. In the case of C3G G7C U55A, the nonsense suppression is at most 0.026. Then U2C U57A, with 0.0292; and U2A U4C U16C, with 0.0971; and U2C C56U, with at most 0.026. Then U2C C56G, with at most 0.026; and U2C C56A, with at most 0.026; and C1U A14G A31G U58G, with at most 0.026. For U2G C77U the value was at most 0.026. Consider U2G C77G, for which the nonsense suppression was at most 0.026. Then C3G G15C U58G G88C, with 0.344; and U2A G15A G66C G85U, with at most 0.026. For C1U G18A U21G C27U the value was at most 0.026; for U2C C3U C12U G15A, at most 0.026.

As to C1A G10U G61A A62C G73C, the nonsense suppression is at most 0.026. For U2C C5A C75U C83A the value was at most 0.026; for U2G A23U, at most 0.026; for C1U U2G G18U, at most 0.026.

U2C U21C: the nonsense suppression stood at 0.203. Then C1G A24U G28A A74C C81A A89G, with at most 0.026; and U2C C68U A87G, with 1.13; and U2A C29A C56A A60U, with at most 0.026. Consider C1G C29A C34U, for which the nonsense suppression is at most 0.026. Then U2G C11A A74C G84C, with at most 0.026. Then C3A G25C U63A, with at most 0.026. Then C1G A54C, with 0.0309; and U2C C27A C82U, with at most 0.026; and C1U G67C, with at most 0.026.

As for C1G A33G U55C U71G G78C, the nonsense suppression is at most 0.026. Turning to C1U A9U A24C A30U A33G, the nonsense suppression was at most 0.026. For C1G C64A the value was at most 0.026. Then C1U A13C A30C C77U A89C, with at most 0.026; and U2G A33C A60U G73C, with at most 0.026. Then C1G G6U G66U G73U, with at most 0.026. Take C3G G85U: the nonsense suppression is 0.0369. Consider C3A G28A G73A A74G, for which the nonsense suppression was at most 0.026. Then C3A C34A U58A, with at most 0.026; and C1A U8G C12U A14C G85U, with at most 0.026. Then C1G U4G G78C, with at most 0.026; and C1U G15C G26C, with at most 0.026.

Turning to C1U G66A, the nonsense suppression was 0.254. For C1U G6A C64G the value was at most 0.026; for U2A U22G C29A C34A, 0.221; for C3G A13U, 0.0541. Then C1U A9G, with 0.0262.
